Drawing on ChEMBL document CHEMBL4513216, “Probing the Open Global Health Chemical Diversity Library for Multistage-Active Starting Points for Next-Generation Antimalarials” (ACS Infect Dis, 2020), this text covers cytotoxicity for 95 compounds.

The nature of the data set: Toxicity liver stage against HepG2, at 10uM. The arrangement: test concentration 10 uM, cell line HepG2-A16-CD81EGFP. The format is cell-based. As to conditions: human, HepG2-A16-CD81EGFP cells; read-out: INHIBITION
An outline of the steps:
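Uninfected HepG2-A16-CD81EGFP cells, 3 × 10^3 per well, 1536-well, plated on prespotted compound at 10 μM final, parasite-free screening media added to match infected plates; puromycin 10 μM positive, DMSO 0.5% negative; run in parallel with 48 h PbLuc assay at 37 °C, 5% CO2; viability by CellTiter-Glo luminescence, normalized to controls.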
Consider `Cc1cc(C(=O)NCc2cccnc2N2CCCC(O)C2)c(C)o1` (stereo not given), for which the cytotoxicity at 10 µM was determined as 16.3%.

In the case of `CC(C)N(C)Cc1cnc2n1CCN(C(=O)Cc1ccsc1)C2`, the cytotoxicity at 10 µM was -118%.

Turning to `Cn1cc(CCCNS(=O)(=O)N2CCCC2c2ccco2)cn1` (stereo not given), the cytotoxicity at 10 µM is 9.38%.

In the case of `O=C(NCCOc1ccc(F)cc1)C1CCCN(C(=O)C2CC2)C1` (stereo not given), the cytotoxicity at 10 µM was determined as 0.856%.

As for `CN(C)S(=O)(=O)N(C)C(c1cccnc1)c1ccc(F)c(F)c1` (stereo not given), the cytotoxicity at 10 µM is -3.53%.

On to `CCc1cccc(OCC(=O)NC(C)c2nnc3n2CCC3)c1` (stereo not given), for which the cytotoxicity at 10 µM is -3.78%.

With `OC1CCCN(Cc2c(-c3ccco3)[nH]c3ncccc23)C1` (stereo not given), the cytotoxicity at 10 µM is -5.87%.

Turning to `c1ccc2oc(CN3CCCC(Cn4cncn4)C3)nc2c1` (stereo not given), the cytotoxicity at 10 µM is -7.3%.

Consider `Cc1cccc(C2CCN(S(=O)(=O)c3cn(C)cn3)CC2)n1`, for which the cytotoxicity at 10 µM was -20.2%.

As for `CC(C)=CCN1CCOC(Cn2cccn2)C1` (stereo not given), the cytotoxicity at 10 µM was 2.4%.

`Cc1nc(CCC(=O)NC2CCC2)cc(C2CCNCC2)n1`: the cytotoxicity at 10 µM is -5.15%.

For the compound `CCc1c(C(=O)Nc2ccc(F)c(C(=O)NC)c2)cnn1CC(C)C`, the cytotoxicity at 10 µM was 14.7%.

For the compound `COCc1noc(C2(c3cccc(Cl)c3)CCOCC2)n1`, the cytotoxicity at 10 µM was -2.93%.

As to `Cc1ccc(OC[C@@H]2CNC[C@H](C(=O)NCC3CCCO3)C2)cn1` (stereo not given in full), the cytotoxicity at 10 µM is -8.14%.

On to `Cc1ccc(N2CC[C@@H]3CN(Cc4cccc(C)n4)C[C@@H]3C2)nn1`, for which the cytotoxicity at 10 µM stood at 6.34%.

As to `CNC(=O)[C@@]12CCO[C@@H]1CCN(S(=O)(=O)c1ccccc1C)C2`, the cytotoxicity at 10 µM is -72.8%.

Turning to `Cc1cccc(COc2ccc(C(C)NS(N)(=O)=O)cc2)c1` (stereo not given), the cytotoxicity at 10 µM is -6.96%.

Consider `COc1ccccc1CN1CCCC2(Cc3ccccc3CNC2=O)C1` (stereo not given), for which the cytotoxicity at 10 µM stood at 6.2%.

Turning to `COCc1noc(Cn2c(C)cc(C(F)(F)F)cc2=O)n1`, the cytotoxicity at 10 µM was found to be 2.65%.

With `COCCCNC(=O)Cc1cc(-c2ccc(Cl)cc2)on1`, the cytotoxicity at 10 µM was -21.4%.

As for `CN(C)CCN(Cc1cccc(F)c1)C(=O)c1ccn(C)c(=O)c1`, the cytotoxicity at 10 µM is -3.92%.

Take `O=C(Nc1cc(C(F)(F)F)c[nH]c1=O)N1CCSCC1`: the cytotoxicity at 10 µM was -5.1%.

Consider `Cc1ncsc1CNc1cc(N2CCCC2CO)ncn1` (stereo not given), for which the cytotoxicity at 10 µM was -12.5%.

For the compound `Cc1cnn(CC2CN(Cc3nc4ccccc4s3)CCO2)c1` (stereo not given), the cytotoxicity at 10 µM turned out to be 0.639%.

Regarding `O=C(c1cnccn1)N1CCCC2(CCCN2Cc2cccnc2)C1` (stereo not given), the cytotoxicity at 10 µM is -1.01%.

As to `COc1cccc(CN2CCCCCC2c2sccc2C)c1O` (stereo not given), the cytotoxicity at 10 µM amounted to 7.18%.

Consider `CN(Cc1nnc2n1CCC2)C(=O)c1ccc2c(c1)OCO2`, for which the cytotoxicity at 10 µM was -18.2%.

For the compound `CCN1C[C@H]2N(c3ncccn3)CCC[C@@]2(C(=O)NCC2CC2)C1`, the cytotoxicity at 10 µM is -97.3%.

For the compound `Cn1cc(C(=O)CC2CCCN2C(=O)c2n[nH]c3ccccc23)cn1` (stereo not given), the cytotoxicity at 10 µM is -0.842%.

In the case of `CN(C)S(=O)(=O)N1C[C@@H]2COC[C@]2(COc2ccccn2)C1`, the cytotoxicity at 10 µM amounted to 0.705%.

`COCCNC(=O)[C@H]1C[C@@H]2CCN(CCc3ccccc3)C[C@@H]2O1`: the cytotoxicity at 10 µM is -74.5%.

As to `O=C(NCCCn1nc2ccccn2c1=O)Nc1ccccc1`, the cytotoxicity at 10 µM was -13.6%.

Take `Cc1c(C2N3CC4(C)CN2CC(C)(C3)C4=O)[nH]c(=O)[nH]c1=O` (stereo not given): the cytotoxicity at 10 µM was found to be 6.57%.

`COCCC1(CNC(=O)Nc2ccnc(C)c2)CCCC1`: the cytotoxicity at 10 µM was found to be 2.12%.

Consider `CC1=N[C@@]2(CC[C@@H]3CN(S(=O)(=O)CC(C)C)C[C@@H]32)C(=O)N1CC(C)C`, for which the cytotoxicity at 10 µM is -1.34%.

As to `Cc1nc(C2CCCN(C(=O)c3ccco3)C2)no1` (stereo not given), the cytotoxicity at 10 µM is 0.529%.

With `Cn1ccnc1CN1CCN2C[C@H](Oc3cccc(F)c3)C[C@H]2C1`, the cytotoxicity at 10 µM worked out at 13.6%.

For `COc1cccc(-c2noc(-c3ccc(NCC(C)C)nc3)n2)c1OC`, the cytotoxicity at 10 µM is -12.2%.

`Cc1ncc(-c2ccccn2)c(CCNC(=O)C2CCCC2)n1`: the cytotoxicity at 10 µM came to 16.4%.

For `Nc1nccc(C2CCCN(CC3CC3)C2)n1` (stereo not given), the cytotoxicity at 10 µM was 0.631%.

In the case of `O=C(O)c1ccc2[nH]cc(CN3CCOCC3)c2c1`, the cytotoxicity at 10 µM was -9.48%.

Turning to `CCCc1nc(N2CCCN3CCC[C@H]3C2)c2cnn(C)c2n1`, the cytotoxicity at 10 µM was -129%.

`C=C(C)COc1cccc(C(=O)N(CC)Cc2nc(COC)no2)c1`: the cytotoxicity at 10 µM was -18%.

`CC(C)c1nccn1CCC(=O)N1CCCC1c1cccn1C` (stereo not given): the cytotoxicity at 10 µM is -6.66%.

Regarding `CCS(=O)(=O)N1CCOC2(CCCN(Cc3ccccn3)C2)C1` (stereo not given), the cytotoxicity at 10 µM was 5.86%.

For the compound `Cc1ccc(-c2nc(CN3CCN(CCO)CC3)co2)cc1`, the cytotoxicity at 10 µM was -23.7%.

As for `COCCN1CCO[C@@H]2CN(C(=O)COc3ccc(C)cc3)C[C@@H]2C1`, the cytotoxicity at 10 µM is -0.572%.

On to `CCCc1nnc2sc(C3CCS(=O)(=O)CC3)nn12`, for which the cytotoxicity at 10 µM came to 1.4%.

`CCCN(CC1CC1)C(=O)CN1CCCC1c1cnn(C)c1` (stereo not given): the cytotoxicity at 10 µM stood at 2.45%.

Consider `CN(C)C(=O)COCC1CN(Cc2ccsc2)Cc2nccn2C1` (stereo not given), for which the cytotoxicity at 10 µM was -72.3%.

As to `COc1ccc(CN2C[C@H]3CN(c4cncnc4)C(=O)[C@H]3C2)cc1`, the cytotoxicity at 10 µM worked out at 4.74%.

For `CN1CCN(S(=O)(=O)c2ccc3c(c2)CN(C(=O)C(C)(C)C)CC3)CC1`, the cytotoxicity at 10 µM was -8.91%.

As for `CC(C)NC(=O)c1ccc2c(c1)nc1n2CCN(Cc2ccco2)C1`, the cytotoxicity at 10 µM was determined as 8.16%.

For the compound `CCc1ncc(-c2nccn2-c2cccc(CC(=O)O)c2)cn1`, the cytotoxicity at 10 µM came to 10.2%.

Regarding `CCOCCN1CCN([C@@H]2c3ccccc3C3(CCNCC3)[C@H]2O)CC1`, the cytotoxicity at 10 µM is -0.777%.

Turning to `COC(=O)N1CCN(Cc2csc(-c3ncccn3)n2)CC1`, the cytotoxicity at 10 µM is -7.53%.

Consider `O=C(c1cnccn1)N1CCc2c(COCC3CC3)cncc2C1`, for which the cytotoxicity at 10 µM is -72.4%.

In the case of `COCC(NC(=O)c1cc(NC(C)=O)ccc1Cl)c1ccnn1C` (stereo not given), the cytotoxicity at 10 µM is -2.22%.

For the compound `CC(C)CC(=O)N1CCC2(CC1)COCCN2Cc1ccc(F)cc1`, the cytotoxicity at 10 µM is -77.1%.

Turning to `CNc1nc2c(s1)C(=O)CN(C(=O)NCc1ccccc1)C2`, the cytotoxicity at 10 µM was determined as 24.4%.

With `CC(=O)N1CCCN(C(=O)c2cnc3n[nH]c(C)c3c2)CC1`, the cytotoxicity at 10 µM was -5.85%.

For the compound `Cn1cc(S(=O)(=O)N2CCCC(Cn3cncn3)C2)cn1` (stereo not given), the cytotoxicity at 10 µM was 2%.

Turning to `CN1C(=O)CCC12CCCN(Cc1nccs1)C2` (stereo not given), the cytotoxicity at 10 µM was -68.8%.

For `CNC(=O)NC(=O)CN1CCC(c2c[nH]c3ccc(OC)cc23)CC1`, the cytotoxicity at 10 µM was determined as 21.4%.

`CN1CCNC(=O)C12CCN(Cc1ccco1)CC2`: the cytotoxicity at 10 µM was -81.3%.

For `COCCn1ccnc1CN1CCc2[nH]cnc2C1c1cccc(O)c1` (stereo not given), the cytotoxicity at 10 µM is -2%.

For `COc1cc(N2CC[C@@H](O)[C@@H]2Cc2ccccc2)ncn1`, the cytotoxicity at 10 µM is -52.1%.

In the case of `O=c1[nH]c2cc3c(cc2cc1CN1CCCC1c1ccccn1)OCO3` (stereo not given), the cytotoxicity at 10 µM was -4.5%.

With `Cc1ccnc(CC(C)N(C)Cc2ccc3c(c2)OCCO3)c1` (stereo not given), the cytotoxicity at 10 µM is -4.24%.

Turning to `CC(C)c1nc(C2CCCN(c3nccc(C(F)(F)F)n3)C2)no1` (stereo not given), the cytotoxicity at 10 µM was determined as 5.83%.

Take `CC1CCN(c2ccc(=O)n(CC(=O)NCCc3ccccc3)n2)CC1`: the cytotoxicity at 10 µM came out at 0.277%.

As to `O=C(CCc1ccccc1F)N1CCC(Nc2cccnn2)CC1`, the cytotoxicity at 10 µM is -3.78%.

Turning to `CCc1onc(C)c1C(=O)N1CCC(c2cc3ncccc3cn2)CC1`, the cytotoxicity at 10 µM came to 1.68%.

Regarding `CC(=O)N1CCN(C(=O)CCCc2nc(C(C)C)no2)CC1`, the cytotoxicity at 10 µM was -9.34%.

As to `COCCN(C)C(=O)c1nc2c(s1)CCCN2c1ncccn1`, the cytotoxicity at 10 µM was -131%.

Turning to `CC(=O)c1cc(CC(=O)NCc2ccc(F)cc2)cs1`, the cytotoxicity at 10 µM was -18.7%.

Take `CCc1cc(N2CCC(N[C@@H]3CS(=O)(=O)C[C@H]3O)CC2)nc(N(C)C)n1`: the cytotoxicity at 10 µM is -0.157%.

As to `CCCC1CN(CCOc2ccccc2)C(=O)c2cccnc2O1` (stereo not given), the cytotoxicity at 10 µM was -6.77%.

With `CC(C)c1noc(CN2CCN(C(=O)c3cccnc3O)CC2)n1`, the cytotoxicity at 10 µM is -9.86%.

With `Cc1noc(C2CN(S(=O)(=O)C3CC3)Cc3ccnn3C2)n1` (stereo not given), the cytotoxicity at 10 µM was 7.19%.

As to `CCn1ncc(Cn2cc(Cl)c(N)n2)c1C`, the cytotoxicity at 10 µM was -8.55%.

`CC(CNC(=O)CCc1ccco1)N1CCc2sccc2C1` (stereo not given): the cytotoxicity at 10 µM stood at 4.35%.

`CCCN(CC)C(=O)c1cc(Cn2c(C)nc3ccccc32)[nH]n1`: the cytotoxicity at 10 µM came to 36.7%.

Turning to `CNC(=O)[C@@H]1C[C@@H](NC(=O)Cc2nonc2C)CN1Cc1sccc1C`, the cytotoxicity at 10 µM was -4.42%.

For the compound `CO[C@H]1CN(Cc2c(C)ccc3ncccc23)CC[C@H]1N`, the cytotoxicity at 10 µM was -146%.

Regarding `Cc1nnc(N2C[C@@H](OCCCn3cccn3)[C@H]3OCCC[C@H]32)s1`, the cytotoxicity at 10 µM is -8.19%.

Turning to `CN(Cc1ncnn1C1Cc2ccccc2C1)C1CCS(=O)(=O)C1` (stereo not given), the cytotoxicity at 10 µM was -2.14%.

Take `CN(Cc1ccccc1)CC(O)Cn1cnc2ccc(Br)cc2c1=O` (stereo not given): the cytotoxicity at 10 µM is -9.04%.

As for `CC(=O)Nc1ncc(S(=O)(=O)N2CCC(C)CC2)s1`, the cytotoxicity at 10 µM is 14.8%.

Regarding `CCN(CC)C(=O)CN(C)C1CCc2ccccc21` (stereo not given), the cytotoxicity at 10 µM is -5.1%.

For `CC(=O)Nc1nc(C2CCN(C(C)C)CC2)cs1`, the cytotoxicity at 10 µM is -3.3%.

For `CC(C)(C)c1cc(CN2C[C@@H]3CC[C@H]2CN(Cc2cscn2)C3)n[nH]1`, the cytotoxicity at 10 µM was 5.13%.

Regarding `Cc1noc(C(C)C)c1C(=O)NCc1cc(F)cc(F)c1`, the cytotoxicity at 10 µM is -5.54%.

Regarding `Cc1ccccc1CN1CCN(C(C)c2nc(C3CC3)no2)CC1` (stereo not given), the cytotoxicity at 10 µM is -22.2%.

In the case of `CCN(CC)CC1CN(Cc2cccc(C#N)c2)Cc2nccn2C1` (stereo not given), the cytotoxicity at 10 µM is -127%.
